Activity calls are given as the source filed them. The calls are words filed in the database; no cut-off is given here.
Assays:
Influenza A virus [1] = experiment: Antiviral activity against Influenza A virus A/WSN/1933 (H1N1) infected in BALB/c mouse assessed as animal survival rate at 20 mg/kg/day, ip administered for 5 days and measured after 14 days relative to control; format: functional
How it was run: (§1)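 Female BALB/c mice (18−20 g), quarantined 48−72 h, anesthetized i.p. (zoletil or ketamine/xylazine). Drug in PBS with 40% PEG 400 given i.p. twice daily for 5 days. Intranasal virus challenge (25 μL, 2X mouse LD₅₀) 4 h after first dose. Vehicle-only controls on the same schedule; 10 mice/group. Survival and body weight recorded daily for 14 days.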

[2] = Inhibition of nucleoprotein trimerization in recombinant Influenza A virus A/WSN/1933 (H1N1) infected in MDCK cells assessed as reduction in reduction in E339(carboxyl group)-R416(guanidino group) interaction by measuring virus-induced cytopathic effect after 48 hrs by CellTiter 96 AQueous non-radioactive cell proliferation assay; format: cell-based
How it was run: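 CPE protection assay. Virus at 100 TCID₅₀ is mixed 1:1 with compound at varied concentrations and added to MDCK cells (1 × 10⁵ cells/mL). After 48 h at 37 °C/5% CO₂, CPE is read with CellTiter 96 AQueous reagent. EC₅₀, the concentration giving 50% protection from CPE, is obtained by fitting percent CPE against concentration.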

[3] = Cytotoxicity against dog MDCK cells after 48 hrs by CellTiter 96 AQueous non-radioactive cell proliferation assay; format: cell-based, Canis lupus familiaris
How it was run: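 MDCK cells, grown in DMEM with 10% FBS and penicillin−streptomycin at 37 °C/5% CO₂, seeded at 1 × 10⁵ cells/mL and exposed to varied compound concentrations without virus. Incubated 48 h at 37 °C under 5% CO₂, then read with CellTiter 96 AQueous (MTS) reagent. CC₅₀ is the 50% cytotoxic concentration from the curve fit.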

Influenza A virus [4] = experiment: Antiviral activity against Influenza A virus A/WSN/1933 (H1N1) infected in BALB/c mouse assessed as increase in animal body weight at 20 mg/kg/day, ip administered for 5 days and measured after 10 days post infection; format: functional, organism-based; how it was run: as §1
[5] = Aqueous solubility of compound; format: physicochemical; settings: buffer

SMILES	Activity (Influenza A virus [1])	EC50 [2]	CC50 at 48 h [3]	Activity (Influenza A virus [4])	solubility [5]
CC(C)OCCCNC(=O)c1csc(Nc2cc(F)c(Cl)c(F)c2)n1.O=S(=O)(O)O.O=S(=O)(O)O	30%	–	–	–	–
Cc1cc(Nc2nc(C(=O)NCCCOC(C)C)cs2)cc(C)c1Cl	–	1.3 µM	> 100 µM	–	–
Cc1cc(Nc2nc(C(=O)NCCCN3CCOCC3)cs2)ccc1Cl	–	3.7 µM	47 µM	–	–
CCOCCCNC(=O)c1csc(Nc2cc(C)c(Cl)c(C)c2)n1	–	2.3 µM	> 100 µM	–	–
CC(C)OCCCNC(=O)c1csc(Nc2ccc(Cl)c(Cl)c2)n1	–	0.7 µM	100 µM	–	–
CC(C)OCCCNC(=O)c1csc(Nc2ccc(Cl)c(F)c2)n1	–	0.5 µM	> 100 µM	–	–
CCOCCCNC(=O)c1csc(Nc2ccc(Cl)c(F)c2)n1	–	0.6 µM	> 100 µM	–	–
CCOCCCNC(=O)c1csc(Nc2ccc(Cl)c(C)c2)n1	–	1 µM	52 µM	–	–
O=C(NCCCN1CCOCC1)c1csc(Nc2ccc(Cl)c(Cl)c2)n1	–	2.7 µM	35.6 µM	–	–
CCOCCCNC(=O)c1csc(Nc2cc(F)c(Cl)c(F)c2)n1.CS(=O)(=O)O.CS(=O)(=O)O	70%	–	–	–	–
CC(C)OCCCNC(=O)c1csc(Nc2ccc(Cl)cc2)n1	–	1.2 µM	> 100 µM	–	–
CCOCCCNC(=O)c1csc(Nc2cc(F)c(Cl)c(F)c2)n1 [listing 1 of 2 here]	–	–	–	Active	–
CC(C)OCCCNC(=O)c1csc(Nc2cc(Cl)c(Cl)c(Cl)c2)n1	–	0.6 µM	> 100 µM	–	–
CC(C)OCCCNC(=O)c1csc(Nc2cc(F)c(Cl)c(F)c2)n1 [listing 1 of 2 here]	–	0.11 µM	> 100 µM	–	Insoluble
O=C(NCCCN1CCOCC1)c1csc(Nc2ccc(Cl)cc2)n1	–	3.1 µM	> 100 µM	–	–
CCOCCCNC(=O)c1csc(Nc2ccc(Cl)c(Cl)c2)n1	–	0.2 µM	> 100 µM	–	–
CCOCCCNC(=O)c1csc(Nc2ccc(Cl)cc2)n1	–	1.3 µM	> 100 µM	–	–
O=C(NCCCN1CCOCC1)c1csc(Nc2cc(F)c(Cl)c(F)c2)n1	–	0.8 µM	52 µM	–	–
CCOCCCNC(=O)c1csc(Nc2cc(Cl)c(Cl)c(Cl)c2)n1	–	0.4 µM	> 100 µM	–	–
CCOCCCNC(=O)c1csc(Nc2cc(F)c(Cl)c(F)c2)n1 [listing 2 of 2 here]	–	0.12 µM	> 100 µM	–	Insoluble
Cc1cc(Nc2nc(C(=O)NCCCN3CCOCC3)cs2)cc(C)c1Cl	–	3.1 µM	45.7 µM	–	–
O=C(NCCCN1CCOCC1)c1csc(Nc2ccc(Cl)c(F)c2)n1	–	3.2 µM	45 µM	–	–
Cc1cc(Nc2nc(C(=O)NCCCOC(C)C)cs2)ccc1Cl	–	1.2 µM	> 100 µM	–	–
O=C(NCCCN1CCOCC1)c1csc(Nc2cc(Cl)c(Cl)c(Cl)c2)n1	–	1.5 µM	41 µM	–	–
CC(C)OCCCNC(=O)c1csc(Nc2cc(F)c(Cl)c(F)c2)n1 [listing 2 of 2 here]	–	–	–	Active	–
